# Reference: ChEMBL document CHEMBL1139230, “New beta-alanine derivatives are orally available glucagon receptor antagonists” (J Med Chem, 2007)
# Activity calls are given as the source filed them. The calls are words filed in the database; no cut-off is given here.
# Legend:
# [1] = Bioavailability in orally dosed dog; assay type: ADME, organism-based, Canis lupus familiaris; conditions: in vivo, po
# Procedure, shortened: (§1)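 Dogs dosed orally and intravenously; oral availability and half-life after iv dosing determined.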
# [2] = Metabolic stability in iv dosed dog; assay type: ADME, organism-based, Canis lupus familiaris; conditions: in vivo; procedure, shortened: as §1
# [3] = target: Glucagon receptor (Rattus norvegicus, UniProt P30082); experiment: Inhibition of rat glucagon receptor
# Glucagon receptor (Rattus norvegicus, UniProt P30082), sequence (P30082 whole entry): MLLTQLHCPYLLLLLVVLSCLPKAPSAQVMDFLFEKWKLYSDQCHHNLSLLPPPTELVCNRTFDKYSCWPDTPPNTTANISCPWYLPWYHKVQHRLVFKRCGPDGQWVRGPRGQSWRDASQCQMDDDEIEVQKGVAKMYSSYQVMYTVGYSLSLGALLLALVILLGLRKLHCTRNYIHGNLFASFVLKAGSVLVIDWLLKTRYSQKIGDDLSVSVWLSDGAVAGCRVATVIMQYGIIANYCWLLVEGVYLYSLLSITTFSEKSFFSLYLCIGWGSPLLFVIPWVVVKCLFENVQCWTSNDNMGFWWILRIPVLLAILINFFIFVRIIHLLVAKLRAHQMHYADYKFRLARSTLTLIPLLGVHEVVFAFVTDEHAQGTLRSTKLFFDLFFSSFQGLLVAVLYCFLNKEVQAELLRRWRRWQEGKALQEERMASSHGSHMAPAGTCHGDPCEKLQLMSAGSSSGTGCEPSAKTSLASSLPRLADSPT
# [4] = target: Glucagon receptor (Homo sapiens, UniProt P47871); experiment: Inhibition of human cloned glucagon receptor expressed in BHK cells; assay type: cell-based
# Glucagon receptor (Homo sapiens, UniProt P47871), sequence (P47871 whole entry): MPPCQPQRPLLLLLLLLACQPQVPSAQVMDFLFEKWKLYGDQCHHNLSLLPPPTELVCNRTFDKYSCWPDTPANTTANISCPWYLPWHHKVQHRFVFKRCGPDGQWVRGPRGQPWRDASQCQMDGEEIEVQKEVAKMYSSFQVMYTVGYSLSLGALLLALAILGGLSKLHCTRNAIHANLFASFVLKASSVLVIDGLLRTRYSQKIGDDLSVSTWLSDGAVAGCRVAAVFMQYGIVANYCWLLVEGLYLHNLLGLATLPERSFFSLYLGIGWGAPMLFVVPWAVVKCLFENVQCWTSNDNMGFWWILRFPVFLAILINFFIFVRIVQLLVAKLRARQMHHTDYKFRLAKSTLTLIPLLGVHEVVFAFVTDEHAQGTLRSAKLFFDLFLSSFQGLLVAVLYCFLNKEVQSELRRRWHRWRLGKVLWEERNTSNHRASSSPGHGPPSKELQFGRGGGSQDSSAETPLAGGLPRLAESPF
# Procedure, shortened: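 Binding performed on plasma membranes from BHK cells expressing the cloned human glucagon receptor; IC50 values determined.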
# [5] = target: Glucagon-like peptide 1 receptor (Homo sapiens, UniProt P43220); experiment: Inhibition of GLP1 receptor
# Glucagon-like peptide 1 receptor, sequence (P43220 whole entry): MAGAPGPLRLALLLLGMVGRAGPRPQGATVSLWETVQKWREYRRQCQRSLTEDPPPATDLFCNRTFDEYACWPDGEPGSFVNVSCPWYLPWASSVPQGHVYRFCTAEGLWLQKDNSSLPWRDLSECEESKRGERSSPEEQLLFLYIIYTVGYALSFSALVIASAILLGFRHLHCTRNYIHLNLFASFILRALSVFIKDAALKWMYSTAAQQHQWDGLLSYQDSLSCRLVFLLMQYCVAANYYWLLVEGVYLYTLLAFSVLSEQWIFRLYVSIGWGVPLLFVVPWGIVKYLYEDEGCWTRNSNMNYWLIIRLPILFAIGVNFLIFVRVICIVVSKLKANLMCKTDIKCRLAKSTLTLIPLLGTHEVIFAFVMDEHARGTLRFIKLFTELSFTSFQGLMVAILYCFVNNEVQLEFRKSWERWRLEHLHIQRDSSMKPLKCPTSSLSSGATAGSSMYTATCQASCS
# [6] = system: Liver microsomes; experiment: Metabolic turnover in rat liver microsomes at 10 uM; assay type: ADME, Microsome
# Procedure, shortened: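 Metabolic rate estimated by incubating compounds with rat liver microsomes, used to rank metabolic stability.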
# [7] = Bioavailability in rat at 4 mg/kg, po; assay type: ADME, organism-based; conditions: in vivo
# Procedure, shortened: (§2)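 Rats given the compound at 4 mg/kg orally and 2 mg/kg intravenously. Plasma profiles yielded Cmax, Tmax, AUC, oral availability (F) and plasma half-life; half-life was taken from the iv dose.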
# [8] = Metabolic stability in rat at 2 mg/kg, iv; assay type: ADME, organism-based; parameters: dose 2 mg/kg, route intravenous; conditions: in vivo; procedure, shortened: as §2
# [9] = system: Rattus norvegicus; experiment: AUC in rat at 4 mg/kg, po and 2 mg/kg, iv; assay type: ADME, organism-based, Plasma; conditions: in vivo; procedure, shortened: as §2
# [10] = Cmax in rat at 4 mg/kg, po and 2 mg/kg, iv; assay type: ADME, organism-based; conditions: in vivo; procedure, shortened: as §2
# [11] = Tmax in rat at 4 mg/kg, po and 2 mg/kg, iv; assay type: ADME, organism-based; conditions: in vivo; procedure, shortened: as §2
# [12] = system: Rattus norvegicus; experiment: Reduction of blood glucose level in glucagon-challenged iv dosed Sprague-Dawley rat; assay type: functional, organism-based
# Procedure, shortened: (§3)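 Rats were anesthetized and given the compound intravenously over a range of doses, 5 min before an exogenous glucagon load of 3 µg/kg. The read-out was the glucagon-stimulated rise in blood glucose.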
# [13] = system: Rattus norvegicus; experiment: Reduction of blood glucose level in glucagon-challenged iv dosed Sprague-Dawley rat at 3 mg/kg; assay type: functional, organism-based; parameters: dose 3 mg/kg; procedure, shortened: as §3
# [14] = system: Rattus norvegicus; experiment: Reduction of blood glucose level in glucagon-challenged iv dosed Sprague-dawley rat at > 3 mg/kg; assay type: functional, organism-based; parameters: dose 3 mg/kg
# Procedure, shortened: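 Anesthetized rats received the compound intravenously across a range of doses 5 min before a 3 µg/kg glucagon load. The rise in blood glucose was followed.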
# [15] = species on record: Homo sapiens; experiment: Selectivity for glucagon receptor over GLP1 receptor
# [16] = system: Mus musculus; experiment: Reduction of blood glucose level in Umea ob/ob mouse at 100 mg/kg, po after 24 hrs; assay type: functional
# Procedure, shortened: (§4)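 ob/ob mice (n = 6 per group), vehicle or compound at 100 mg/kg po. Blood glucose was measured before dosing and again at 2, 4, 6 and 24 h; the change from the predose value was reported.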
# [17] = system: Mus musculus; experiment: Reduction of blood glucose level in Umea ob/ob mouse at 100 mg/kg, po after 6 hrs; assay type: functional; procedure, shortened: as §4
# [18] = system: Mus musculus; experiment: Reduction of blood glucose level in Umea ob/ob mouse at 100 mg/kg, po after 4 hrs; assay type: functional; procedure, shortened: as §4
# [19] = system: Mus musculus; experiment: Reduction of blood glucose level in Umea ob/ob mouse at 100 mg/kg, po after 2 hrs; assay type: functional; procedure, shortened: as §4
# [20] = system: Mus musculus; experiment: Reduction in cumulative food intake in Umea ob/ob mouse at 100 mg/kg, po; assay type: functional
# Procedure, shortened: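 ob/ob mice given vehicle or compound at 100 mg/kg po; cumulative food intake per mouse recorded from 6 to 24 h postdose.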
# [21] = system: Mus musculus; experiment: Blood glucose level in Umea ob/ob mouse at 100 mg/kg, po
compound,measurement,setting,value
CC(C)(C)[C@H]1CC[C@H](N(Cc2ccc(C(=O)NCCC(=O)O)cc2)C(=O)Nc2ccc(OC(F)(F)F)cc2)CC1,bioavailability,[1],10%
same,half-life,[2],1.68 h
same,IC50,[3],56 nM
same,IC50,[4],55 nM
same,IC50,[5],1000 nM
same,Activity,[6],100 pmol/min
same,bioavailability,[7],17%
same,half-life,[8],1.5 h
same,AUC,[9],217 ng·h/mL
same,Cmax,[10],106 ng/mL
same,Tmax,[11],1 h
same,Activity,[12],Dose-dependent effect
same,Activity,[13],Active
CC(C)(C)[C@H]1CC[C@H](N(Cc2ccc(C(=O)NCCC(=O)O)cc2)C(=O)Nc2ccc(C#N)cc2)CC1,IC50,[4],1050 nM
CCCC1CCC(N(Cc2ccc(C(=O)NCCC(=O)O)cc2)C(=O)Nc2ccc(OC(F)(F)F)cc2)CC1 (centres undefined),IC50,[4],122 nM
O=C(O)CCNC(=O)c1ccc(CN(C(=O)Nc2ccc(OC(F)(F)F)cc2)C2CCC(C(=O)O)CC2)cc1 (centres undefined),IC50,[4],> 10000 nM
CC(C)(C)C1CCC(N(Cc2ccc(C(=O)NCCCC(=O)O)cc2)C(=O)Nc2ccc(OC(F)(F)F)cc2)CC1 (centres undefined),IC50,[4],> 10000 nM
COC1CCC(N(Cc2ccc(C(=O)NCCC(=O)O)cc2)C(=O)Nc2ccc(OC(F)(F)F)cc2)CC1 (centres undefined),IC50,[4],> 10000 nM
CCCCc1ccc(NC(=O)N(Cc2ccc(C(=O)NCCC(=O)O)cc2)C2Cc3ccccc3C2)cc1,IC50,[4],179 nM
CC(C)(C)C1CCC(N(Cc2ccc(C(=O)NCCC(N)=O)cc2)C(=O)Nc2ccc(OC(F)(F)F)cc2)CC1 (centres undefined),IC50,[4],> 10000 nM
CCCCC(CC)N(Cc1ccc(C(=O)NCCC(=O)O)cc1)C(=O)Nc1ccc(OC(F)(F)F)cc1 (centres undefined),IC50,[4],141 nM
O=C(O)CCNC(=O)c1ccc(CN(C(=O)Nc2ccc(OC(F)(F)F)cc2)c2ccc(C3CCCCC3)cc2)cc1,IC50,[4],61 nM
same,bioavailability,[7],54%
same,half-life,[8],1.07 h
same,AUC,[9],1600 ng·h/mL
same,Cmax,[10],316 ng/mL
same,Tmax,[11],4 h
CC(C)(C)C1CCC(N(Cc2ccc(C(=O)N3CCCC(C(=O)O)C3)cc2)C(=O)Nc2ccc(OC(F)(F)F)cc2)CC1 (centres undefined),IC50,[4],1000 nM
CC(C)(C)[C@H]1CC[C@H](N(Cc2ccc(C(=O)NCCC(=O)O)cc2)C(=O)Nc2ccc(Cl)c(Cl)c2)CC1,Activity,[6],232 pmol/min
CC(C)(C)[C@H]1CC[C@H](N(Cc2ccc(C(=O)NCCC(=O)O)cc2)C(=O)Nc2ccc(C#N)cc2OC(F)(F)F)CC1,Activity,[6],130 pmol/min
CC(C)(C)[C@H]1CC[C@H](N(Cc2ccc(C(=O)NCCC(=O)O)cc2)C(=O)Nc2ccc(OC(F)(F)F)cc2C#N)CC1,IC50,[4],56 nM
same,Activity,[6],63 pmol/min
O=C(O)CCNC(=O)c1ccc(CN(CCC(c2ccccc2)c2ccccc2)C(=O)c2ccc(Cl)nc2)cc1,IC50,[4],7000 nM
same,IC50,[5],100000 nM
CC(C)(C)C1CCC(N(Cc2ccc(C(=O)NCC(=O)O)cc2)C(=O)Nc2ccc(OC(F)(F)F)cc2)CC1 (centres undefined),IC50,[4],1700 nM
CC(C)(CC(=O)O)NC(=O)c1ccc(CN(C(=O)Nc2ccc(OC(F)(F)F)cc2)C2CCC(C(C)(C)C)CC2)cc1 (centres undefined),IC50,[4],> 10000 nM
CC(C)c1ccc(NC(=O)N(Cc2ccc(C(=O)NCCC(=O)O)cc2)[C@H]2CC[C@H](C(C)(C)C)CC2)cc1,IC50,[4],35 nM
same,Activity,[6],283 pmol/min
same,bioavailability,[7],2%
same,half-life,[8],0.333 h
same,AUC,[9],43.3 ng·h/mL
same,Cmax,[10],40 ng/mL
same,Tmax,[11],0.25 h
O=C(O)CCNC(=O)c1ccc(CN(C(=O)Nc2ccc(OC(F)(F)F)cc2)C2CCC(C(=O)NCC3CC3)CC2)cc1 (centres undefined),IC50,[4],> 10000 nM
O=C(O)CCNC(=O)c1ccc(CN(CC(c2ccccc2)c2ccccc2)C(=O)c2csc3ccc(Cl)cc23)cc1,IC50,[4],116 nM
CC(C)(C)[C@H]1CC[C@H](N(Cc2ccc(C(=O)NCCC(=O)O)cc2)C(=O)Nc2cc(C(F)(F)F)cc(C(F)(F)F)c2)CC1,Activity,[6],139 pmol/min
COCCCNC(=O)c1ccc(CN(C(=O)Nc2ccc(OC(F)(F)F)cc2)C2CCC(C(C)(C)C)CC2)cc1 (centres undefined),IC50,[4],> 10000 nM
O=C(O)CCNC(=O)c1ccc(CN(C(=O)Nc2ccc(SC(F)(F)F)cc2)C2Cc3ccccc3C2)cc1,IC50,[4],262 nM
O=C(O)CCNC(=O)c1ccc(CN(C(=O)Nc2cc(Cl)cc(Cl)c2)c2ccc(C3=CCCCC3)cc2)cc1,bioavailability,[1],65%
same,half-life,[2],1.53 h
same,IC50,[3],122 nM
same,Activity,[14],Active
same,IC50,[4],27 nM
same,IC50,[5],4900 nM
same,Selectivity ratio,[15],180
same,bioavailability,[7],69%
same,half-life,[8],1.37 h
same,AUC,[9],2970 ng·h/mL
same,Cmax,[10],275 ng/mL
same,Tmax,[11],1 h
same,Activity,[12],Dose-dependent effect
same,Activity,[16],1.8 mM
same,Activity,[17],9.5 mM
same,Activity,[18],8.4 mM
same,Activity,[19],6.8 mM
same,Activity,[20],8.4 g
same,Activity,[21],18.3 mM
CNC(=O)C1CCC(N(Cc2ccc(C(=O)NCCC(=O)O)cc2)C(=O)Nc2ccc(OC(F)(F)F)cc2)CC1 (centres undefined),IC50,[4],> 10000 nM
CC(C)(C)C1CCC(N(Cc2ccc(C(=O)NCC(=O)NO)cc2)C(=O)Nc2ccc(OC(F)(F)F)cc2)CC1 (centres undefined),IC50,[4],2960 nM
